Measured values published in ChEMBL document CHEMBL3804796, “Discovery of Novel 3,3-Disubstituted Piperidines as Orally Bioavailable, Potent, and Efficacious HDM2-p53 Inhibitors” (ACS Med Chem Lett, 2016).
Activity calls are given as the source filed them. No cut-off for these calls is given here.

Key:
[1] = test system: CAKI-1; assay: Antiproliferative activity against human Caki1 cells expressing wild type p53 after 72 hrs by CellTitre-Glo assay; format: functional, cell-based
Procedure, shortened: (§1)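 Cell lines exposed to compound for 72 h; viability read by CellTiter-Glo and IC50 derived. p53 coding-region mutation status of each line established by direct sequencing.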

[2] = test system: CWR22R; assay: Antiproliferative activity against human 22Rv1 cells expressing wild type p53 after 72 hrs by CellTitre-Glo assay; format: functional, cell-based; procedure, shortened: as §1
[3] = test system: KU812; assay: Antiproliferative activity against human KU812 cells expressing wild type p53 after 72 hrs by CellTitre-Glo assay; format: functional, cell-based; procedure, shortened: as §1
[4] = Clearance in mouse at 2 mg/kg, iv; format: ADME, organism-based; details: in vivo
[5] = target: Cytochrome P450 2D6 (Homo sapiens, UniProt P10635); assay: Inhibition of CYP2D6 (unknown origin); format: ADME
Cytochrome P450 2D6, sequence (P10635 whole entry): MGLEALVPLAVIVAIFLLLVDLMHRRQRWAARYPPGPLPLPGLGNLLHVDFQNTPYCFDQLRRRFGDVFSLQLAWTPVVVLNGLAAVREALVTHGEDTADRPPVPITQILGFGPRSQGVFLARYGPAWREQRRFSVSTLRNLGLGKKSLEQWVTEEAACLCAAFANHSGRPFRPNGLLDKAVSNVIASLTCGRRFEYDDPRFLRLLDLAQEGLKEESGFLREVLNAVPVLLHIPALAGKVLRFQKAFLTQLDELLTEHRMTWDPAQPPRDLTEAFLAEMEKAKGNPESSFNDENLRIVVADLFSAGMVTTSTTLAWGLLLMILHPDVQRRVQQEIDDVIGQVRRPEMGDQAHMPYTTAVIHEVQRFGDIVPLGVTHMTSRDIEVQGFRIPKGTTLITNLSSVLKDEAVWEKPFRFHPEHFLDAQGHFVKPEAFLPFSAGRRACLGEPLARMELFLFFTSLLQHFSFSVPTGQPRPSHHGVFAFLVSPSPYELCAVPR

[6] = target: T1, Tumour suppressor p53/oncoprotein Mdm2 (Homo sapiens, UniProt Q00987); assay: Inhibition of MDM2/p53 interaction in human HCT116 cells assessed as activation of p53 transcription by luciferase reporter gene assay; format: cell-based, HCT-116
T1 sequence (P04637 whole entry): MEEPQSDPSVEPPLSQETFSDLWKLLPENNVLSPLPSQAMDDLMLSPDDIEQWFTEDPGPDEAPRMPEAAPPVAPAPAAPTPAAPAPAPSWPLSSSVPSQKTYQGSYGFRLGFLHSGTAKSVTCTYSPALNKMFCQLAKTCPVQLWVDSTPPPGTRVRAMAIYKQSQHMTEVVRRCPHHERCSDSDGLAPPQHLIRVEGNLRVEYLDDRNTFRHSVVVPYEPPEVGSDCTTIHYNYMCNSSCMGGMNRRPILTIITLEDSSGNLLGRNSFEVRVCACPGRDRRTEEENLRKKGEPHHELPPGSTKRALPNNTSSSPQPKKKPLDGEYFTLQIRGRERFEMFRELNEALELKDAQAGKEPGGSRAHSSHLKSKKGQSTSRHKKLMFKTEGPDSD
T1 sequence (Q00987 whole entry): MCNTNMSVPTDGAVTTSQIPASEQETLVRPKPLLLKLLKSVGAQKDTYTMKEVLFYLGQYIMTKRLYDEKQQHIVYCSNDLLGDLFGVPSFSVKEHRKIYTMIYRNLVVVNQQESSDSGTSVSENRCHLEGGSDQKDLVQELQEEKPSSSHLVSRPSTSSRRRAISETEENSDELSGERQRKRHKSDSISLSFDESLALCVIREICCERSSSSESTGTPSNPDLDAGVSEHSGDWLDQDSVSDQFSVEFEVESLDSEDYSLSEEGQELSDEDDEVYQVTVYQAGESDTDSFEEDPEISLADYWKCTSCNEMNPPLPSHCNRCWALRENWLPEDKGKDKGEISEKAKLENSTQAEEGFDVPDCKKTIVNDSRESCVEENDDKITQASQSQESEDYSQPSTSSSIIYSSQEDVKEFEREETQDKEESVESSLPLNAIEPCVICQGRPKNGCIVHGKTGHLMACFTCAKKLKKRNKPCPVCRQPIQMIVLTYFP
Procedure, shortened: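 p53 transcriptional activation measured in HCT116 cells with a p53 response element–driven luciferase reporter (P53RE-Luc).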

[7] = test system: HCT-116; assay: Selectivity ratio of IC50 for p53 null human H1299 cells to IC50 for human HCT116 cells expressing wild type p53; format: functional
Procedure, shortened: (§2)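 Ratio of two IC50s, each from a 72 h CellTiter-Glo viability assay. p53 coding-region status was confirmed by direct sequencing. The ratio is p53-mutant (SK-UT-1) or p53-null (H1299) IC50 divided by wild-type p53 (SJSA-1 or HCT116) IC50.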

[8] = test system: SJSA-1; assay: Selectivity ratio of IC50 for p53 null human H1299 cells to IC50 for human SJSA1 cells expressing wild type p53; format: functional; procedure, shortened: as §2
[9] = test system: EOL1; assay: Antiproliferative activity against human EOL-1 cells expressing wild type p53 after 72 hrs by CellTitre-Glo assay; format: functional, cell-based; procedure, shortened: as §1
[10] = target: Cytochrome P450 3A4 (Homo sapiens, UniProt P08684); assay: Time dependent inhibition of CYP3A4 (unknown origin); format: ADME
Cytochrome P450 3A4, sequence (P08684 whole entry): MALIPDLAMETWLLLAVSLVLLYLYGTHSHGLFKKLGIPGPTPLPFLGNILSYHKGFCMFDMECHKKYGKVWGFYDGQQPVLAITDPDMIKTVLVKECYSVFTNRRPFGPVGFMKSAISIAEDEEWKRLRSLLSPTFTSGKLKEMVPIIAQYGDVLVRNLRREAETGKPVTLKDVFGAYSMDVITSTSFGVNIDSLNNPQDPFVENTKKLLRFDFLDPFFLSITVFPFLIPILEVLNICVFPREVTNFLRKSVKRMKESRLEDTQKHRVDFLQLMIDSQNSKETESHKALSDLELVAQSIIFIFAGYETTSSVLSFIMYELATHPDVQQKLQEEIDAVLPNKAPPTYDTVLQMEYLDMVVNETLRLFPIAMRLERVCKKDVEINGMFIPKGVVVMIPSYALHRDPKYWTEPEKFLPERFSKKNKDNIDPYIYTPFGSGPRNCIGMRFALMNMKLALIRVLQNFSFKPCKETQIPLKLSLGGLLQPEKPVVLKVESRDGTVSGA

[11] = test system: Mus musculus; assay: Dose normalized AUC (0 to 24 hrs) in mouse at 1 mg/kg, po administered as single dose; format: ADME, organism-based; details: in vivo
Procedure, shortened: (§3)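 Single oral dose of 1 mg/kg. Vehicle was 20% HPBCD for mouse and 0.4% HPMC for dog and monkey. Plasma AUC over 0–24 h, dose-normalized, reported in μM·h.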

[12] = Antitumor activity against human SJSA1 cells xenografted in nude mouse assessed as tumor growth inhibition at 50 mg/kg, po qd administered with cycle of 3 days on, 4 days off for 30 days relative to control; format: functional; details: SJSA-1, po, read-out: TGI
Procedure, shortened: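 Nude mice bearing SJSA-1 osteosarcoma xenografts, n = 5 per group. Oral dosing in 20% HPBCD, given either intermittently (daily, 3 days on/4 days off) or continuously daily. Body weight was monitored against a vehicle control group.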

[13] = test system: HCT-116; assay: Selectivity ratio of IC50 for human SK-UT-1 cells harboring mutant p53 to IC50 for human HCT116 cells expressing wild type p53; format: functional; procedure, shortened: as §2
[14] = test system: SJSA-1; assay: Induction of apoptosis in human SJSA1 cells assessed as caspase 3/7 activation; format: functional, cell-based
[15] = test system: ZR-75-1; assay: Antiproliferative activity against human ZR-75-1 cells expressing wild type p53 after 72 hrs by CellTitre-Glo assay; format: functional, cell-based; procedure, shortened: as §1
[16] = test system: SR; assay: Antiproliferative activity against human SR cells expressing wild type p53 after 72 hrs by CellTitre-Glo assay; format: functional, cell-based; procedure, shortened: as §1
[17] = test system: A549; assay: Antitumor activity against human A549 cells xenografted in nude mouse assessed as tumor growth inhibition at 100 mg/kg, po qd administered with cycle of 3 days on, 4 days off for 30 days coadministered with 20 mg/kg, ip once weekly paclitaxel relative to control; format: functional
Procedure, shortened: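 Mice bearing A549 NSCLC xenografts. The test agent was given orally, either daily or intermittently (daily for 3 days, then 4 days off). Paclitaxel was given at 20 mg/kg ip weekly, alone or in combination. Read-out was tumor growth inhibition.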

[18] = Antiproliferative activity against human SJSA1 cells expressing wild type p53 after 72 hrs by CellTitre-Glo assay; details: SJSA-1, 72 h
[19] = Antiproliferative activity against human HCT116 cells expressing wild type p53 after 72 hrs by CellTitre-Glo assay; format: functional, cell-based; details: HCT-116, 72 h
Procedure, shortened: (§4)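 Cancer cell lines of known p53 coding-region status (checked by direct sequencing) were exposed to the compound for 72 h. Viability was read with CellTiter-Glo, and the IC50 was taken from these readings.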

[20] = test system: MOLT-3; assay: Antiproliferative activity against human MOLT3 cells expressing wild type p53 after 72 hrs by CellTitre-Glo assay; format: functional, cell-based; procedure, shortened: as §1
[21] = target: T1, Tumour suppressor p53/oncoprotein Mdm2; assay: Inhibition of human recombinant His-tagged MDM2 (1 to 118 residues) interaction with FAM-tagged p53-based peptide (unknown origin) incubated for 15 mins by fluorescence polarization assay; format: protein assay
[22] = test system: SK-UT-1; assay: Antiproliferative activity against human SK-UT-1 cells harboring mutant p53 after 72 hrs by CellTitre-Glo assay; format: functional, cell-based; details: SK-UT-1, 72 h; procedure, shortened: as §4
[23] = target: hERG (KCNH2) (Homo sapiens, UniProt Q12809); assay: Inhibition of human ERG at 6 uM relative to control
hERG (KCNH2), sequence (Q12809 whole entry): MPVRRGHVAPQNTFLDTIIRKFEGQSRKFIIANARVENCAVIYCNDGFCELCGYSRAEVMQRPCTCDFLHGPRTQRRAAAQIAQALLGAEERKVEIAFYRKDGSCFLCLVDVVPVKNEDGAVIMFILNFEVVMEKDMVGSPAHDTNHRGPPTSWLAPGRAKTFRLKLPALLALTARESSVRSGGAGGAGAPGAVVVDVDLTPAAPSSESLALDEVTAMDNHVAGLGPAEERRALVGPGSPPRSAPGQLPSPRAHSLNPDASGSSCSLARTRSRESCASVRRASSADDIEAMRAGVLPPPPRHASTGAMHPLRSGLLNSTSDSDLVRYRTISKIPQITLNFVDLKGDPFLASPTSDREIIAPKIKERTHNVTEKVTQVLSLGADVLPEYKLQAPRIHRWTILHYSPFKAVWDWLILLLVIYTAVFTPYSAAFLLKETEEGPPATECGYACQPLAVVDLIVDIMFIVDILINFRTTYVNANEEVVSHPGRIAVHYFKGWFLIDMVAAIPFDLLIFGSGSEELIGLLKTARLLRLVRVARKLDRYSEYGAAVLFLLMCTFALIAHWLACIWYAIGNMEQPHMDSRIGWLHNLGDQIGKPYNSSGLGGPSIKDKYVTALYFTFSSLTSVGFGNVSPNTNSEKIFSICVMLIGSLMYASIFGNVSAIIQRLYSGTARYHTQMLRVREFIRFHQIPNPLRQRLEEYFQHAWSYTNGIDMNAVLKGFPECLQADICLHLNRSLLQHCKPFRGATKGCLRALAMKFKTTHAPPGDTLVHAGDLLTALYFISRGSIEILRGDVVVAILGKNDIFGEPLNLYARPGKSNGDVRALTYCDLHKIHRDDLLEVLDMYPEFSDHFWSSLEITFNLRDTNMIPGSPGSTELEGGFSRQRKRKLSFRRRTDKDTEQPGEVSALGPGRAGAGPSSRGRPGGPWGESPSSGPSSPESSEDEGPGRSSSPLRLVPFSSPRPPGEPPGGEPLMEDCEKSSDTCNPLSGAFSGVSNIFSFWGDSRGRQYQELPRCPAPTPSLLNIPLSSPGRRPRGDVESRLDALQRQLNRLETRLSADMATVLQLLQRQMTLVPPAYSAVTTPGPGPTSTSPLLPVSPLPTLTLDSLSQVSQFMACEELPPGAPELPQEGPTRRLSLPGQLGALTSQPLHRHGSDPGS
Procedure, shortened: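 hERG inhibition measured by voltage clamp at 6 μM compound.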

[24] = test system: ML-2; assay: Antiproliferative activity against human ML2 cells expressing wild type p53 after 72 hrs by CellTitre-Glo assay; format: functional, cell-based; procedure, shortened: as §1
[25] = test system: UACC-62; assay: Antiproliferative activity against human UACC62 cells expressing wild type p53 after 72 hrs by CellTitre-Glo assay; format: functional, cell-based; procedure, shortened: as §1
[26] = test system: Canis familiaris; assay: Dose normalized AUC (0 to 24 hrs) in dog at 1 mg/kg, po administered as single dose; format: ADME, organism-based, Canis lupus familiaris; details: in vivo; procedure, shortened: as §3
[27] = Permeability from apical to basolateral side in human Caco2 cells; format: ADME, cell-based; details: Caco-2, read-out: permeability
[28] = test system: SJSA-1; assay: Antitumor activity against human SJSA1 cells xenografted in nude mouse assessed as tumor growth inhibition at 100 mg/kg, po qd continuously for 30 days; format: functional, organism-based
Procedure, shortened: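 Nude mice bearing SJSA-1 osteosarcoma xenografts, 5 per group, dosed orally in 20% HPBCD. Schedules were either continuous daily or intermittent (3 days on, 4 days off), at 100 and 200 mpk. Tumor volume and body weight followed against a vehicle control group.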

[29] = Fraction unbound in mouse plasma; format: ADME, cell-free
[30] = test system: A-375; assay: Antiproliferative activity against human A375 cells expressing wild type p53 after 72 hrs by CellTitre-Glo assay; format: functional, cell-based; procedure, shortened: as §1
[31] = test system: A549; assay: Antiproliferative activity against human A549 cells expressing wild type p53 after 72 hrs by CellTitre-Glo assay; format: functional, cell-based; procedure, shortened: as §1
[32] = target: Cytochrome P450 1A2 (Homo sapiens, UniProt P05177); assay: Inhibition of CYP1A2 (unknown origin); format: ADME
Cytochrome P450 1A2, sequence (P05177 whole entry): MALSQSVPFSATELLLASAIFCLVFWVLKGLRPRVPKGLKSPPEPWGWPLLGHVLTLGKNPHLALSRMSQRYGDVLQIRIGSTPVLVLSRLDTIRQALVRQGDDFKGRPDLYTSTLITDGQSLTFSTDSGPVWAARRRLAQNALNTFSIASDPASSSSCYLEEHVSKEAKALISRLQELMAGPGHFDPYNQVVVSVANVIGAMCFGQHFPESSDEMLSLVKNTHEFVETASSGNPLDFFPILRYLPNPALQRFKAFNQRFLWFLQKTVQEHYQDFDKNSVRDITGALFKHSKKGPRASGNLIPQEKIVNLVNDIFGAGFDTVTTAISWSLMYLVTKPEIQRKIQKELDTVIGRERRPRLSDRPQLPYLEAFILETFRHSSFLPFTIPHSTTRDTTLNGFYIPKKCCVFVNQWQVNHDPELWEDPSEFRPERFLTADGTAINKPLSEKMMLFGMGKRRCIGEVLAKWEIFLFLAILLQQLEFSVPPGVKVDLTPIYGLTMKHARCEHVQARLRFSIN

[33] = test system: A2780; assay: Antitumor activity against human A2780 cells xenografted in nude mouse harboring wild type p53 assessed as tumor growth inhibition at 50 mg/kg, po bid continuously for 15 days coadministered with 40 mg/kg, ip, once weekly docetaxel relative to control; format: functional
Procedure, shortened: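 Wild-type p53 mice bearing A2780 ovarian xenografts. The test agent was given at 50 mg/kg orally twice daily, continuously. Docetaxel was given at 40 mg/kg ip weekly, twice in total. Each was given alone and in combination. Read-out was tumor growth inhibition.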

CCC[C@H]1N(C(=O)c2cnccc2C(F)(F)F)CCC[C@@]1(Oc1csc(C(F)(F)F)c1)C(=O)N1CCN(c2ccccc2OCCCC(=O)O)CC1
Activity [1]: Active
Activity [2]: Active
Activity [3]: Active
clearance [4]: 133 mL/min/kg
IC50 [5]: > 50000 nM
EC50 [6]: 100 nM
Ratio IC50 [7]: >500
Ratio IC50 [8]: >500
Activity [9]: Active
TDI [10]: Active
AUC/dose [11]: 0.1 µM·h
inhibition in vivo at 50 mg/kg [12]: 92%
Ratio IC50 [13]: >500
IC50 [14]: 90 nM
Activity [15]: Active
Activity [16]: Active
TGI [17]: 85%
IC50 [18]: 80 nM
IC50 [19]: 180 nM
Activity [20]: Active
IC50 [21]: 7 nM
IC50 [22]: > 50000 nM
inhibition at 6 µM [23]: 20%
Activity [24]: Active
Activity [25]: Active
AUC/dose [26]: 5.8 µM·h
Papp A→B [27]: 18 ×10⁻⁶ cm/s
TGI [28]: Active
fraction unbound [29]: 0.03
Activity [30]: Active
Activity [31]: Active
IC50 [32]: > 50000 nM
TGI [33]: 81%
